How the values were obtained:
Format in all cases: cell-based
[1] = target: Fibroblast growth factor receptor 1 (Homo sapiens) (UniProt P11362); test: Inhibition of FGFR1 in human SKCO1 cells at 1 uM after 4 hrs using biotin labeled VAVKMLK probe by mass-spectrometric analysis relative to control; settings: pooled result: one value given for 4 cell lines, strains, targets or settings
[2] = target: Serine/threonine-protein kinase Nek4 (Homo sapiens) (UniProt P51957); test: Inhibition of NEK4 in human SKCO1 cells at 1 uM after 4 hrs using biotin labeled DLKTQNVFLTR probe by mass-spectrometric analysis relative to control
How it was run: (§1)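 Live SK-CO-1 cells exposed to compound at 1 μM or DMSO for 4 h (KiNativ). Lysates then labeled with lysine-reactive ATP/ADP-biotin probe, and probe-labeled kinase peptides quantified by mass spectrometry. Percent inhibition of probe-dependent recovery calculated relative to DMSO-treated cells.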

[3] = target: T1, Serine/threonine-protein kinase Nek9 (Homo sapiens) (UniProt Q8TD19); test: Inhibition of NEK9 in human SKCO1 cells at 1 uM after 4 hrs using biotin labeled DIKTLNIFLTK probe by mass-spectrometric analysis relative to control; how it was run: as §1
T1 sequence (whole entry): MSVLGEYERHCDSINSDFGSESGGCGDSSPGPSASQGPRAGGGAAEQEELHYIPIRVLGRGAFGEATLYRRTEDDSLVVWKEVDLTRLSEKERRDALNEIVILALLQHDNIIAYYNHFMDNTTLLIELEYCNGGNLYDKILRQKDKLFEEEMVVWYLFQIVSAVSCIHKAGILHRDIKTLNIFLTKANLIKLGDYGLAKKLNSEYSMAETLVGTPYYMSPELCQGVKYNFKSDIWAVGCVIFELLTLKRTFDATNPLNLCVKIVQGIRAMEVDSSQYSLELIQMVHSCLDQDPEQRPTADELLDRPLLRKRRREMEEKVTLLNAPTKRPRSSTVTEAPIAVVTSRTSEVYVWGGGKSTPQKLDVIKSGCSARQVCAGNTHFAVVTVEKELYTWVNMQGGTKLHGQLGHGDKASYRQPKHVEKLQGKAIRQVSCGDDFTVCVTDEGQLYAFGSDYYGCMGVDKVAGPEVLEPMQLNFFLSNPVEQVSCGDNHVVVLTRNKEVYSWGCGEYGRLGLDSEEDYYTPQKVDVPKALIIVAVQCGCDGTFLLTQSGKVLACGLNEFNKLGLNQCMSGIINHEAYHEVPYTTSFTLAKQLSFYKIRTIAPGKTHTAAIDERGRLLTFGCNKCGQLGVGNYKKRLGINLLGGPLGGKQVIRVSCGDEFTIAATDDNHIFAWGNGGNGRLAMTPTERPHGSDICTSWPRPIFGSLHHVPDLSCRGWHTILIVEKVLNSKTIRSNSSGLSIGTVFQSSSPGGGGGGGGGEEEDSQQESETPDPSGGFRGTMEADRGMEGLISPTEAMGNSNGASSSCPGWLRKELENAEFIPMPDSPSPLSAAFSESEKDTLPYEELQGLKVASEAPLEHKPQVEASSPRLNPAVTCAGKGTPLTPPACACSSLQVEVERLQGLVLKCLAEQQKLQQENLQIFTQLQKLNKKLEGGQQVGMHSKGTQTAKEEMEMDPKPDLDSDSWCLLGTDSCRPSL

[4] = target: Cyclin-dependent kinase 18 (Homo sapiens) (UniProt Q07002); test: Inhibition of PCTAIRE3 in human SKCO1 cells at 1 uM after 4 hrs using biotin labeled SKLTENLVALKEIR probe by mass-spectrometric analysis relative to control; how it was run: as §1
[5] = target: Cyclin-dependent kinase 15 (Homo sapiens) (UniProt Q96Q40); test: Inhibition of PFTAIRE2 in human SKCO1 cells at 1 uM after 4 hrs using biotin labeled DLKPQNLLISHLGELK probe by mass-spectrometric analysis relative to control; how it was run: as §1
[6] = target: 1-phosphatidylinositol 3-phosphate 5-kinase (Homo sapiens) (UniProt Q9Y2I7); test: Inhibition of PIP5K3 in human SKCO1 cells at 1 uM after 4 hrs using biotin labeled GGKSGAAFYATEDDRFILK probe by mass-spectrometric analysis relative to control; how it was run: as §1
[7] = target: T2, Protein kinase C zeta type (Homo sapiens) (UniProt Q05513); test: Inhibition of PKCz in human SKCO1 cells at 1 uM after 4 hrs using biotin labeled DLKLDNVLLDADGHIK probe by mass-spectrometric analysis relative to control; how it was run: as §1
T2 sequence (whole entry): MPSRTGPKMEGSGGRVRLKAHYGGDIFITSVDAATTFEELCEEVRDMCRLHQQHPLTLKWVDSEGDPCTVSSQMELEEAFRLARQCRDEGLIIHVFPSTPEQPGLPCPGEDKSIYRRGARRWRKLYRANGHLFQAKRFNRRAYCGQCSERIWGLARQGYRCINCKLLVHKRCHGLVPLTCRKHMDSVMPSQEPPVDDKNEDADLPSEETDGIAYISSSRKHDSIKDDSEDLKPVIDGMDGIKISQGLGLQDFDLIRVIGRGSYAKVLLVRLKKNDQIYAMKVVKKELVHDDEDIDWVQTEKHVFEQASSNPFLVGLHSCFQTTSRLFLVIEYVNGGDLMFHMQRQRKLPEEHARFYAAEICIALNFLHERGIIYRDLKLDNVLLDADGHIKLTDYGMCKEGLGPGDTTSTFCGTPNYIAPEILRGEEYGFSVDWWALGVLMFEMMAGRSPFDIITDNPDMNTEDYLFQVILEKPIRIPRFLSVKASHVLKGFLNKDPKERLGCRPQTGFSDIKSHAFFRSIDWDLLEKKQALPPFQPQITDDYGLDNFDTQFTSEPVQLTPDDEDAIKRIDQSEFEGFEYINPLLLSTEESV

[8] = target: Serine/threonine-protein kinase 32C (Homo sapiens) (UniProt Q86UX6); test: Inhibition of YANK3 in human SKCO1 cells at 1 uM after 4 hrs using biotin labeled DVKPDNILLDER probe by mass-spectrometric analysis relative to control; how it was run: as §1
Sequence of Serine/threonine-protein kinase 32C (Homo sapiens) (Q86UX6 whole entry): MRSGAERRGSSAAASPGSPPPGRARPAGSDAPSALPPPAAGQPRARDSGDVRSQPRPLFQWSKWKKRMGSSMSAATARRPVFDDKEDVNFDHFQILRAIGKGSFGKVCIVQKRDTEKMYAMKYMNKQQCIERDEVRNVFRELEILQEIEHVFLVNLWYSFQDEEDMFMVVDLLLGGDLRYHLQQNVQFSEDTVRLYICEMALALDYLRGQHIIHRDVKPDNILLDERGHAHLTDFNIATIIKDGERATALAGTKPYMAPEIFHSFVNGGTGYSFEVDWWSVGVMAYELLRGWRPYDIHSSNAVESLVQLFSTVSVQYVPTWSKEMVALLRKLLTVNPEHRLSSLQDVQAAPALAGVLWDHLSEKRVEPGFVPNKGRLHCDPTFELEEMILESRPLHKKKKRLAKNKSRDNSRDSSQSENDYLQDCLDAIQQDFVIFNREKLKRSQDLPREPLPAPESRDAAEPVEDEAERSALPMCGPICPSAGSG

Sequence of Serine/threonine-protein kinase Nek4 (Homo sapiens) (P51957 whole entry, looked up): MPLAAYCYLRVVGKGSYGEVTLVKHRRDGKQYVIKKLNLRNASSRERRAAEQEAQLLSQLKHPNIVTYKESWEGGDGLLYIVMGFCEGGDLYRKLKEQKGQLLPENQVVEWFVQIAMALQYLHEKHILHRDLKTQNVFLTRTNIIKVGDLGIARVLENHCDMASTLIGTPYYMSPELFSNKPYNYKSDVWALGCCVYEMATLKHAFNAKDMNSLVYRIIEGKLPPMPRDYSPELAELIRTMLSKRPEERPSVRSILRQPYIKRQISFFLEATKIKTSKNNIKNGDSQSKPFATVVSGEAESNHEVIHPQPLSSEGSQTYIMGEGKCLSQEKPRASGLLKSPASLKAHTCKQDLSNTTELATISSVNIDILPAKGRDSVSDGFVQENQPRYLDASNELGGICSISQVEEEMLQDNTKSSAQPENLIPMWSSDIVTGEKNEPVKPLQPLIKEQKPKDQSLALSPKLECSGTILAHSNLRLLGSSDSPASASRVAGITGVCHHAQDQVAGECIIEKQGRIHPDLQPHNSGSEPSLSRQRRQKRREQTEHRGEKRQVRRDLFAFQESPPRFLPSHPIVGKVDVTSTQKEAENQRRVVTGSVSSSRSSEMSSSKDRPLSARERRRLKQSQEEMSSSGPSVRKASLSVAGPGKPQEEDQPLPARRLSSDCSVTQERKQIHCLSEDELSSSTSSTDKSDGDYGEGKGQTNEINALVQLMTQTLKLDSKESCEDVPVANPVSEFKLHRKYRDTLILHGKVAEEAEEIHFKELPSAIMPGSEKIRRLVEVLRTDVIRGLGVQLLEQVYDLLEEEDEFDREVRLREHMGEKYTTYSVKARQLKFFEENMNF
Sequence of 1-phosphatidylinositol 3-phosphate 5-kinase (Homo sapiens) (Q9Y2I7 whole entry): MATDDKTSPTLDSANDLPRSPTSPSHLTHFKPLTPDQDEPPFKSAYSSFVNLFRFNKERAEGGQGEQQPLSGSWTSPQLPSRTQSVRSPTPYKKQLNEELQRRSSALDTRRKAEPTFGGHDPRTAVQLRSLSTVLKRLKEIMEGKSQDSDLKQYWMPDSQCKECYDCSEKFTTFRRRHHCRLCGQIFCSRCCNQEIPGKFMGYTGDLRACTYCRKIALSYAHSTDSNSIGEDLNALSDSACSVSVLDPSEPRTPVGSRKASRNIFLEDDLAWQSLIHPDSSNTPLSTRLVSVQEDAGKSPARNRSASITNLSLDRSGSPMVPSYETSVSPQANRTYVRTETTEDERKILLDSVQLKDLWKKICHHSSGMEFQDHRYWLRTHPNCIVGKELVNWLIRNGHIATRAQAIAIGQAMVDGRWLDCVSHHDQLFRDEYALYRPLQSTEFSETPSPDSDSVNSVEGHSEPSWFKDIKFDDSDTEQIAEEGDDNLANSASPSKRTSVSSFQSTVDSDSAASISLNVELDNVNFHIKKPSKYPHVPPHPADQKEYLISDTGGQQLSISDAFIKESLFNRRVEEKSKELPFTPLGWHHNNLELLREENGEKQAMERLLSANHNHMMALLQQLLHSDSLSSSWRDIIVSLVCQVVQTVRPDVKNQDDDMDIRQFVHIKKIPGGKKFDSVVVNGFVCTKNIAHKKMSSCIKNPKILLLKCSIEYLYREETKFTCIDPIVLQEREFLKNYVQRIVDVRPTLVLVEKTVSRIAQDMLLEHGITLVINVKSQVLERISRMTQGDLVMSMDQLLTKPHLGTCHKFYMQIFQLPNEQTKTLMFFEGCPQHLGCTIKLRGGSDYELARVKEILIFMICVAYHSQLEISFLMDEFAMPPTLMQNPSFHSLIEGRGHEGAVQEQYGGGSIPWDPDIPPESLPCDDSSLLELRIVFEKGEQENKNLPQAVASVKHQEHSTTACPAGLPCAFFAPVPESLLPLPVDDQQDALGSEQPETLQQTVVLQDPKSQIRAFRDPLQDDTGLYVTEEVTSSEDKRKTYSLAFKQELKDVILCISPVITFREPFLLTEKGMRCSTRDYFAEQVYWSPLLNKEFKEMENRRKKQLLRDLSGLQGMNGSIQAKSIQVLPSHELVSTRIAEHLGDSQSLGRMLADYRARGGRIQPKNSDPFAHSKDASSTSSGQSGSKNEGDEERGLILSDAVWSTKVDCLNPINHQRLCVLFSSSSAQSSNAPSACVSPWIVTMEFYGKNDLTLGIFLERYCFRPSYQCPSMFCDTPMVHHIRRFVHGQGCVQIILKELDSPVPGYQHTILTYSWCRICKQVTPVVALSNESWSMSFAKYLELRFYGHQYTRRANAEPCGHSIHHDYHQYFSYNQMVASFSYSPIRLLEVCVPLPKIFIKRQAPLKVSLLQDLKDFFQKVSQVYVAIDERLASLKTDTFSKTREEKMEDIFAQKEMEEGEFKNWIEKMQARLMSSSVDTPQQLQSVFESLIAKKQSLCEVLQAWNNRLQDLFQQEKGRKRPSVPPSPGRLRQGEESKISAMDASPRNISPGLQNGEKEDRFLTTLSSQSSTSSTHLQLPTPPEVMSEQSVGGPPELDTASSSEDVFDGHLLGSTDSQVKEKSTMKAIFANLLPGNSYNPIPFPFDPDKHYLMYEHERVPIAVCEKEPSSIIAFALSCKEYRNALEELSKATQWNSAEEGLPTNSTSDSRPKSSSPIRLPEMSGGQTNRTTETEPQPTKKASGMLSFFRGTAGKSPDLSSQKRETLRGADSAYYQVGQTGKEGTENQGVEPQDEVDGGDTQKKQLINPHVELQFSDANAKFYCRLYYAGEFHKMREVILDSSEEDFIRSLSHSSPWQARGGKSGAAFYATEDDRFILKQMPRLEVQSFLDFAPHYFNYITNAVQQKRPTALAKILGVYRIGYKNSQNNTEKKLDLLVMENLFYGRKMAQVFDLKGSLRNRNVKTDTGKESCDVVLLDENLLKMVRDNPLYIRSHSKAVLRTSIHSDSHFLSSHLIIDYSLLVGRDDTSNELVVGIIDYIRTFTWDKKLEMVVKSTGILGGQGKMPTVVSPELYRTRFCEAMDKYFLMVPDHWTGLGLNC
Sequence of Fibroblast growth factor receptor 1 (Homo sapiens) (P11362 22-822 limits assumed): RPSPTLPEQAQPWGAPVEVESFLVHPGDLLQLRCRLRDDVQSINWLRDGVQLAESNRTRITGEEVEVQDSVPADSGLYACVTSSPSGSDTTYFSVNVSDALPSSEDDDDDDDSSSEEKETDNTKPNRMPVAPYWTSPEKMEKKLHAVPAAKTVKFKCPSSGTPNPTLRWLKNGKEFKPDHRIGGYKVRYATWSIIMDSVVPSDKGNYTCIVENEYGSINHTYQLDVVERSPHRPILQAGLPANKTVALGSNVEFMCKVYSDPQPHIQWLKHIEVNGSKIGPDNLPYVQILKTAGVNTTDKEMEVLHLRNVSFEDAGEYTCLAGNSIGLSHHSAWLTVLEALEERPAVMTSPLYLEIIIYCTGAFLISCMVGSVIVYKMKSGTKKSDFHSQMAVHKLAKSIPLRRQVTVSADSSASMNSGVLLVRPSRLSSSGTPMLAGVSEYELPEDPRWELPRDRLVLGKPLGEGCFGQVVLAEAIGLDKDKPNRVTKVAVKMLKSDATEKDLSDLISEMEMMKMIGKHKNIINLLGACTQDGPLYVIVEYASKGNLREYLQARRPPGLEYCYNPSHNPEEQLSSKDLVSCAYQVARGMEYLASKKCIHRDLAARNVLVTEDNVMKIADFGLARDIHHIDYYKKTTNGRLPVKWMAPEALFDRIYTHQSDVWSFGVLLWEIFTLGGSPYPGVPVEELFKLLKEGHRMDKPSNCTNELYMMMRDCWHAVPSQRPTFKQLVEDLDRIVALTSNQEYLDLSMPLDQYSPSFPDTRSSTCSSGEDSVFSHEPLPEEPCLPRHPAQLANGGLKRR
Sequence of Cyclin-dependent kinase 15 (Homo sapiens) (Q96Q40 whole entry): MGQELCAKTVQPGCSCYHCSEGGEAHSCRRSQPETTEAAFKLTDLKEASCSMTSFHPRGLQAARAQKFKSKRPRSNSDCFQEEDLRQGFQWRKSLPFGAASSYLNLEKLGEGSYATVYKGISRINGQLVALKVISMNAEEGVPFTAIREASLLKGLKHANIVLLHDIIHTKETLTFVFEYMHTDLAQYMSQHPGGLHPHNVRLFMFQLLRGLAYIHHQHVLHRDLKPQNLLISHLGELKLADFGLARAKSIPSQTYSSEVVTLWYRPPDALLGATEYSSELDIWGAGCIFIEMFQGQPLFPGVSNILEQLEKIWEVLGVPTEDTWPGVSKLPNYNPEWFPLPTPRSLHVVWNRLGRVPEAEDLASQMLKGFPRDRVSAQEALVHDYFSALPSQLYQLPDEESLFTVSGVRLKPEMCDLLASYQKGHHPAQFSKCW

For `C=CC(=O)Nc1ccccc1Nc1nc(Nc2ccc(N3CCN(C)CC3)cc2)ncc1Cl`, which inhibition [1] is on record?
Its inhibition is 33.7%.

And the inhibition [2]?
The inhibition was 23.8%.

And the inhibition [3]?
The inhibition was 3.2%.

And the inhibition [4]?
Its inhibition is 3.7%.

What about the inhibition [5] of the same compound?
The inhibition was 41.5%.

What about the inhibition [6] of the same compound?
The inhibition was 61.5%.

What about the inhibition [7] of the same compound?
Its inhibition is 14.5%.

And the inhibition [8]?
Its inhibition is -0.3%.

How did the inhibition [1] turn out when `COc1cc(O)c2c(c1)/C=C/C[C@H](O)[C@H](O)C(=O)/C=C\C[C@H](C)OC2=O` was run?
Its inhibition is 18.4%.

What about the inhibition [2] of the same compound?
The inhibition was 18.9%.

What about the inhibition [3] of the same compound?
The inhibition was 24.7%.

And the inhibition [4]?
Its inhibition is 21.2%.

What about the inhibition [5] of the same compound?
The inhibition was 31.8%.

What about the inhibition [6] of the same compound?
The inhibition was 64.9%.

What about the inhibition [7] of the same compound?
The inhibition was 42.1%.

And the inhibition [8]?
Its inhibition is -1.6%.

With `C=CC(=O)Nc1ccccc1Oc1nc(Nc2cnn(CCOC)c2)ncc1Cl` as the compound, how does the inhibition [1] read?
Its inhibition is 7.6%.

And the inhibition [2]?
Its inhibition is 15.1%.

What about the inhibition [3] of the same compound?
Its inhibition is 9%.

And the inhibition [4]?
Its inhibition is 21.9%.

What about the inhibition [5] of the same compound?
Its inhibition is 22.8%.

And the inhibition [6]?
Its inhibition is 54.1%.

And the inhibition [7]?
Its inhibition is 30%.

And the inhibition [8]?
The inhibition was 9.3%.

From ChEMBL document CHEMBL4118021, “Studies of TAK1-centered polypharmacology with novel covalent TAK1 inhibitors” (Bioorg Med Chem, 2017)
